Measurements: article PMC3304101 (Journal of Medicinal Chemistry, 2010)
Structures can show the parent of a compound that is named as a salt. Where two headings read alike, the source gives them in different places. One block for each molecule: values may come before it.

Columns and labels:
[1] = Hydrolysis in pH 6.0 uptake buffer; type: physicochemical; settings: 37 °C, * no area decrease detected in HPLC after 2 h, ** less than 5% decrease after 2 h
rat jejunum = assay: In situ single-pass rat jejunum perfusion; type: in vivo; settings: 0.1 mM, pH 6.5, compared to co-perfused metoprolol; result in words (Figure 3)
How it was run: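 Male Wistar rats, 250–280 g, fasted 12–18 h, anesthetized i.m. with ketamine-xylazine; ~10 cm jejunal segment cannulated in situ at 37 °C. Perfused at 0.2 mL/min with pH 6.5 MES buffer containing 0.1 mM test compound, 0.4 mg/mL metoprolol and phenol red. Samples every 10 min for 1 h after 1 h steady state; HPLC. […], outlet corrected by phenol red; n=4.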

HeLa cell homogenates = assay: Hydrolysis in HeLa cell homogenates; type: in vitro ADME; settings: 500 μg/mL protein, 37 °C; * no area decrease detected in HPLC after 2 h
[2] = Hydrolysis in pH 7.4 phosphate buffer; type: physicochemical
How it was run: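 Test compound (200 mM DMSO stock) in 10 mM phosphate buffer, pH 7.4, at 37 °C. Sampled at 0, 5, 10, 30, 60 and 120 min, quenched in 0.1% TFA, HPLC. Pseudo-first-order k from ln(remaining) vs time; t1/2=0.693/k; triplicate.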

Caco-2 cell homogenates = assay: Hydrolysis in Caco-2 cell homogenates; type: in vitro ADME; settings: 500 μg/mL protein, 37 °C; * no area decrease detected in HPLC after 2 h
HeLa/hPEPT1 cells = assay: Direct uptake in HeLa/hPEPT1 cells; type: cell-based, human; settings: for remaining in donor solution after 1 h: direct uptake study, HeLa/hPEPT1 and normal HeLa cells
How it was run: (§1)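 HeLa cells grown 5 days in 12-well plates; the hPEPT1 set was infected with hPEPT1 adenovirus 3 days before, and uninfected HeLa served as control. After a wash and 15 min preincubation in uptake buffer (pH 6.0, MES) at 37 °C, cells took 1 mM test compound for 60 min at 37 °C. Then washed ice-cold, sonicated, TFA-precipitated (7% final), HPLC; protein measured by DC assay; triplicate.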

hPEPT1 = molecular target: T1, hPEPT1 (Homo sapiens, UniProt P46059); assay: [3H]Gly-Sar uptake inhibition in HeLa/hPEPT1 cells; type: cell-based
T1 sequence (P46059 1-708): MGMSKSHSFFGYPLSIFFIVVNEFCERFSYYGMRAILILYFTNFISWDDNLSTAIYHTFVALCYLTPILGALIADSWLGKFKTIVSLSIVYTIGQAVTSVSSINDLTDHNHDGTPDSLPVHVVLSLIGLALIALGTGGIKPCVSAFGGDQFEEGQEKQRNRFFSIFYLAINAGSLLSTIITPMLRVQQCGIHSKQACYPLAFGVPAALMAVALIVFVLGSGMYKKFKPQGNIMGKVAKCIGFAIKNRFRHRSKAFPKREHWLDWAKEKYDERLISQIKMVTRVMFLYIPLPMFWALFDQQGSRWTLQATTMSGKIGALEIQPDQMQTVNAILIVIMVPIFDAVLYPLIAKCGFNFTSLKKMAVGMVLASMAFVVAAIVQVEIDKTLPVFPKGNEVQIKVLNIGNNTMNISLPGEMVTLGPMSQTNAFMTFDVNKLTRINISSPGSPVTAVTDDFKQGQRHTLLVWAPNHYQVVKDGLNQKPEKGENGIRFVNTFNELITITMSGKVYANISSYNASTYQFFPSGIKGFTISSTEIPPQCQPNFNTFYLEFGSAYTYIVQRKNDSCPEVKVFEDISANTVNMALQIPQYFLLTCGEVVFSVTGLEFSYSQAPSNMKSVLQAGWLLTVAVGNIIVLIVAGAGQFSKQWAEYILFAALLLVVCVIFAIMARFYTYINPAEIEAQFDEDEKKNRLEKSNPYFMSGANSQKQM
How it was run: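 HeLa cells infected with hPEPT1 adenovirus 3 days before assay. Incubated 30 min at 37 °C in pH 6.0 MES uptake buffer with 10 μM Gly-Sar (0.1 μM [3H]) plus 0.05–5 mM test compound. Washed three times ice-cold, lysed in 0.1% SDS, scintillation counted. IC50 by nonlinear fitting; n=4.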

Caco-2 monolayers = assay: Caco-2 monolayer permeability study; type: in vitro ADME; settings: for Apparent apical-to-basolateral permeability coefficient (Papp): 200 μM, apical pH 6.0, basolateral pH 7.5, result in words (Figure 1)
How it was run: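 Caco-2 cells grown on collagen-coated 3.0 μm-pore transwell inserts and used 22–23 days post-seeding; TEER checked before and after. After 15 min preincubation at 37 °C, apical MES buffer (pH 6.0) replaced with 200 μM test compound, basolateral HEPES buffer (pH 7.5). Basolateral aliquots taken at set intervals and replaced with fresh buffer; HPLC. Papp=(1/C0A)(dQ/dt), steady-state rate; triplicate.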

[3] = cited from earlier work
HeLa cells = assay: Direct uptake in normal HeLa cells; type: cell-based; settings: 1 mM test compound, pH 6.0, 60 min
How it was run: as §1

[4] = substrate: NC(N)=Nc1cccc(COC(=O)[C@@H](N)Cc2ccccc2)c1; assay: hVACVase-mediated hydrolysis; type: biochemical, human; settings: other: recombinant hVACVase, 50 mM HEPES pH 7.4, 37 °C
[5] = substrate: CC(C)[C@H](N)C(=O)OCCOCn1cnc2c(=O)[nH]c(N)nc21; assay: hVACVase-mediated hydrolysis; type: biochemical, human; settings: other: recombinant hVACVase, 50 mM HEPES pH 7.4, 37 °C
[6] = substrate: CC(C)[C@H](N)C(=O)OCc1cccc(NC(=N)N)c1; assay: hVACVase-mediated hydrolysis; type: biochemical, human; settings: other: recombinant hVACVase, 50 mM HEPES pH 7.4, 37 °C
[7] = substrate: CC[C@H](C)[C@H](N)C(=O)OCc1cccc(N=C(N)N)c1; assay: hVACVase-mediated hydrolysis; type: biochemical, human; settings: other: recombinant hVACVase, 50 mM HEPES pH 7.4, 37 °C

Half-lives, pH 6 buffer [1]: stable ^*
Effective permeability (Peff), rat jejunum (rat jejunum): very low
Half-lives, HeLa cell homogenates (HeLa cell homogenates): stable ^*
Half-lives, pH 7.4 buffer ([2]; 10 mM phosphate buffer pH 7.4, 37 °C, * no area decrease detected in HPLC after 2 h): stable ^*
Half-lives, Caco-2 cell homogenates (Caco-2 cell homogenates): stable ^*
remaining in donor solution after 1 h (HeLa/hPEPT1 cells): > 95%
Molecule: N=C(N)Nc1cccc(CO)c1 [3-HPG, [3-(hydroxymethyl)phenyl]guanidine]

IC50 (hPEPT1): 1050 ± 130 µM
Molecule: CC[C@H](C)[C@H](N)C(=O)OCc1ccccc1 [Ile-OBz, L-Isoleucine benzyl ester 4-toluenesulfonate salt]

Half-lives, pH 6 buffer [1]: stable ^**
remaining in donor solution after 1 h (HeLa/hPEPT1 cells): > 80%
Molecule: NC(N)=Nc1cccc(COC(=O)[C@@H](N)Cc2ccccc2)c1 [Phe-3-HPG, L-Phenylalnine [3-[(aminoiminomethyl)amino]phenyl]methyl ester]
Apparent apical-to-basolateral permeability coefficient (Papp) (Caco-2 monolayers): didn’t show significantly different permeability than 3-HPG

IC50 (hPEPT1): > 3000 µM
Molecule: N[C@@H](Cc1ccccc1)C(=O)OCc1ccccc1 [Phe-OBz, L-phenylalanine benzyl ester hydrochloride]

IC50 (hPEPT1): 390 ± 40 µM
Molecule: CC(C)[C@H](N)C(=O)OCc1ccccc1 [Val-OBz, L-valine benzyl ester hydrochloride]

Molecule: CC1CNc2c(cccc2S(=O)(=O)N[C@@H](CCCNC(=N)N)C(=O)N2CC[C@@H](C)C[C@@H]2C(=O)O)C1 (stereo partly drawn) [argatroban]
oral bioavailability ([3]; in vivo, po): low oral bioavailability

Half-lives, pH 6 buffer [1]: stable ^*
half-life at 200 µM ([2]; phosphate buffer, pH 7.4): 13.8 ± 0.417 h
remaining in donor solution after 1 h (HeLa/hPEPT1 cells): > 95%
Molecule: CC(C)[C@H](N)C(=O)OCCOCn1cnc2c(=O)nc(N)[nH]c21 [valacyclovir]
uptake, HeLa cells (HeLa cells): < 0.2 nmol/mg in 60 min
oral bioavailability [3]: more than 50%
hPEPT1/control (HeLa/hPEPT1 cells; ratio of uptake in HeLa/hPEPT1 cells to uptake in normal HeLa cells (fold)): > 25

Molecule: CC(C)[C@H](N)C(=O)OCC(CO)OCn1cnc2c(=O)nc(N)[nH]c21 (stereo partly drawn) [valganciclovir]
oral bioavailability [3]: more than 50%

Molecule: CC(=O)N[C@H]1[C@H]([C@H](O)[C@H](O)CO)OC(C(=O)O)=C[C@@H]1N=C(N)N [zanamivir]
oral bioavailability ([3]; result in words): low oral bioavailability

Apparent apical-to-basolateral permeability coefficient (Papp) (Caco-2 monolayers): no transport
Stability in apical side during Caco-2 permeability study (Caco-2 monolayers; percentage of ester form in donor solution at 120 min): 98.8 ± 0.1%
Molecule: D-Valine [3-[(aminoiminomethyl)amino]phenyl]methyl ester [D-Val-3-HPG]

B1: hVACVase (Homo sapiens) (protein)
chain: SVTSAKVAVNGVQLHYQQTGEGDHAVLLLPGMLGSGETDFGPQLKNLNKKLFTVVAWDPRGYGHSRPPDRDFPADFFERDAKDAVDLMKALKFKKVSLLGWSDGGITALIAAAKYPSYIHKMVIWGANAYVTDEDSMIYEGIRDVSKWSERTRKPLEALYGYDYFARTCEKWVDGIRQFKHLPDGNICRHLLPRVQCPALIVHGEKDPLVPRFHADFIHKHVKGSRLHLMPEGKHNLHLRFADEFNKLAEDFLQ
Km [4]: 207 ± 16 µM
Vmax [4]: 718 µmol/min/mg
kcat [4]: 345 ± 8 s⁻¹
kcat/Km [4]: 1.66e+06 ± 160000 M⁻¹ s⁻¹
Km [5]: 68 ± 4 µM
Vmax [5]: 120 µmol/min/mg
kcat [5]: 58 ± 1 s⁻¹
kcat/Km [5]: 850000 ± 66000 M⁻¹ s⁻¹
Km [6]: 46 ± 5 µM
Vmax [6]: 321 µmol/min/mg
kcat [6]: 154 ± 4 s⁻¹
kcat/Km [6]: 3.37e+06 ± 460000 M⁻¹ s⁻¹
Km [7]: 9.0 ± 1.2 µM
Vmax [7]: 30 µmol/min/mg
kcat [7]: 14 ± 1 s⁻¹
kcat/Km [7]: 1.58e+06 ± 260000 M⁻¹ s⁻¹
